# An excerpt weighted towards active compounds, which were near 5.9% of everything screened.
# T cruzi growth-1: blocks T. cruzi growth in NIH3T3 culture. inhibition, % at 8.34 µM. T. cruzi beta-gal in NIH3T3, GalScreen luminescence, 90 h. 5.9% of 77,000 active;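 active means mean inhibition above about 93%, with at least 55% of replicates each passing it, limit read from the data, passing the limit was not always enough; inconclusive means only one of those two conditions holds; inactive means neither condition holds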
# GASC1 inh: blocks human GASC-1 (KDM4C) demethylase activity; Q9H3R0; GST-KDM4C 2-372, H3K9me3 peptide, LANCE TR-FRET; inhibition, % at 12.5 µM; 0.15% of 96,000 active; AID 720574;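 active means mean replicate inhibition above about 25%, with at least 55% of replicates also reaching it, limit read from the data, passing the limit was not always enough; inconclusive means only one of those two conditions met; inactive means neither condition met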
#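 Test system: N-terminal GST-fused human GASC-1 (KDM4C) fragment, residues 2-372; quantity: GASC-1 enzyme at 10 nM final in reaction; dosing: single dose; schedule: 30 min demethylation and 1 h detection at room temperature; signal: LANCE TR-FRET, excitation 340 nm, emissions 618 and 671 nm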
# IDH1 R132H inh: blocks human IDH1 R132H reductase activity | O75874 | diaphorase/resazurin fluorescence, 60 min | 0.18% of 70,000 active | inhibition, % at 10 µM; in the data active means inhibition above about 34%; inconclusive means no clear call, values can overlap the other calls; inactive means below about 11%;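 further: 0% = DMSO and 100% = no enzyme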
# Target sequence (O75874 whole entry R132H): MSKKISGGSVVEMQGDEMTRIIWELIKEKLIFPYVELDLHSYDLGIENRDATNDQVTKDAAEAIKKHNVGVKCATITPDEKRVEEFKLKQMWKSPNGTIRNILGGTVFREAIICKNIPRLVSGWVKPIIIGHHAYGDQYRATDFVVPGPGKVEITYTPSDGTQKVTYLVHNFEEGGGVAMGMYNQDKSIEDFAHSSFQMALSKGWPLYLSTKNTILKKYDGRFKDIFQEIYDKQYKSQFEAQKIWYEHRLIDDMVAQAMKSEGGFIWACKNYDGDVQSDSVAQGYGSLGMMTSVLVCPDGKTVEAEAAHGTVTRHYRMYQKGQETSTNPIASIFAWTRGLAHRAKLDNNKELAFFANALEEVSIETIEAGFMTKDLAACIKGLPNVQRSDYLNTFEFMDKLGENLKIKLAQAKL
# Pf Dd2 growth: inhibitors of Plasmodium falciparum Dd2 growth. P. falciparum Dd2 growth, SYBR Green, 72 h; active compounds read low. 2.3% of 94,000 active. activity change, % at 10 µM; in the data active means activity change below about -80%; inconclusive means no clear call, values can overlap the other calls
# T cruzi growth-2: blocks T. cruzi growth in NIH3T3 host cells; shares compounds with T cruzi growth-1; T. cruzi beta-gal in NIH3T3, GalScreen luminescence, 90 h; inhibition, % at 8.35 µM; 72% of 5,600 active;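 active means mean replicate inhibition above about 95% and at least 55% of replicates individually reaching it, limit read from the data; inconclusive means only one of the two criteria is met; inactive means neither criterion is met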
# T cruzi growth-3: blocks T. cruzi growth in NIH3T3 host cells. shares compounds with T cruzi growth-1. inhibition, % at 2.09 µM. T. cruzi beta-gal in NIH3T3, GalScreen luminescence, 90 h. AID 651740. 21% of 5,600 active;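 active means mean inhibition above about 95%, with at least 55% of replicates also reaching it, limit read from the data; inconclusive means meets just one of the two conditions; inactive means meets neither condition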;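 further: plate controls were neutral control median for no effect and positive control median for full effect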
# 3T3 cytotox: NIH/3T3 (mouse) viability loss; shares compounds with T cruzi growth-1; NIH/3T3 viability, CellTiter-Glo ATP luminescence, 90 h; cytotoxicity (signal decrease), % at 8.35 µM; 14% of 5,600 active; AID 651742;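 active means mean signal decrease across replicates above about 35% based on untreated-well scatter, with enough replicates individually passing, limit read from the data; inconclusive means no rule stated though some were filed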;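 further: 0% = median of neutral control wells and 100% = median of positive control wells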
# NIH3T3 tox 2: cytotoxicity in mouse NIH/3T3 fibroblasts; shares compounds with T cruzi growth-1; NIH/3T3 viability, CellTiter-Glo ATP luminescence, 90 h; inhibition, % at 24.9 µM; 56% of 5,600 active;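 active means mean loss of cell viability signal at or above a set limit, and enough replicates individually reaching it; inconclusive means meets only the mean limit or only the replicate share; inactive means meets neither condition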;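 further: 0% = median of neutral control wells and 100% = median of positive control wells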
# The depositor's hits bear a star; ? = inconclusive; · = not tested or not shown.
SMILES,T cruzi growth-1,GASC1 inh,IDH1 R132H inh,Pf Dd2 growth,T cruzi growth-2,T cruzi growth-3,3T3 cytotox,NIH3T3 tox 2
CN1c2ccc(-c3ccccc3)cc2[C@@H]2[C@@H](CCN2C(=O)c2ccncc2)[C@H]1CO,86,0,·,13,·,·,·,·
CCCN(C)C[C@H]1OCCCC[C@@H](C)Oc2ccc(NC(=O)Nc3ccc(F)cc3)cc2C(=O)N([C@H](C)CO)C[C@@H]1C,100*,-1,·,-66,101*,49,1,-7
CNC[C@H]1Oc2ncc(C#CCC(C)C)cc2C(=O)N([C@H](C)CO)C[C@H]1C,105*,-1,0,-57,106*,89,5,22
O=C(c1cnccn1)N1CC[C@H]2[C@H](CO)Nc3ccc(-c4ccccc4F)cc3[C@H]21,99*,-2,·,-3,96*,24,17,21
CC(C)CC#Cc1ccc2c(c1)O[C@H](CN(C)C(=O)C1CCCCC1)[C@H](C)CN([C@H](C)CO)S2(=O)=O,111*,-1,·,-66,99*,106*,63*,104*
COc1ccc(CN2C[C@@H](O)COC[C@H]3O[C@@H](CC(=O)NCc4ccccc4Cl)CC[C@@H]32)cc1,43,4,·,-32,·,·,·,·
CNC[C@@H]1Oc2cc(-c3ccc(C)cc3)ccc2S(=O)(=O)N([C@@H](C)CO)C[C@H]1C,80,9,-1,-74,·,·,·,·
COc1ccc(NC(=O)Nc2ccc3c(c2)C(=O)N([C@@H](C)CO)C[C@H](C)[C@@H](CN(C)S(=O)(=O)c2ccc(OC)cc2)OCCCC[C@@H](C)O3)cc1,42,-1,·,-57,·,·,·,·
C[C@@H]1CN([C@@H](C)CO)S(=O)(=O)c2ccc(-c3ccccc3)cc2O[C@@H]1CN(C)S(=O)(=O)c1ccccc1F,119*,-2,-1,-37,102*,103*,15,46*
C[C@H](CO)N1C[C@H](C)[C@@H](CN(C)Cc2ccc(-c3ccccc3)cc2)Oc2ncc(C#C[C@@H](C)O)cc2C1=O,·,2,0,-44,·,·,·,·
C[C@@H]1CN([C@@H](C)CO)S(=O)(=O)c2ccc(C#Cc3ccccc3)cc2O[C@H]1CN(C)C(=O)Nc1ccc2c(c1)OCO2,132*,-2,·,-73,98*,85,?,45*
Cc1ccc(S(=O)(=O)Nc2ccc3c(c2)C(=O)N([C@@H](C)CO)C[C@H](C)[C@@H](CN(C)C(=O)Nc2ccc(F)cc2)OCCCC[C@@H](C)O3)cc1,98*,0,1,-82*,107*,84,-10,23
C[C@H](CO)N1C[C@H](C)[C@H](CN(C)C(=O)Nc2cccc3ccccc23)Oc2ccc(NC(=O)Nc3ccc(C(F)(F)F)cc3)cc2CC1=O,27,0,-5,-15,·,·,·,·
C/C=C/c1ccc(C2[C@@H]3CN(C(=O)Nc4ccc(F)cc4)C[C@H]2N3)cc1 (some centres not stated),·,0,·,-54,·,·,·,·
COc1ccc(NC(=O)Nc2ccc3c(c2)C(=O)N([C@@H](C)CO)C[C@H](C)[C@@H](CN(C)C(=O)Nc2ccc(C(F)(F)F)cc2)OCCCC[C@H](C)O3)cc1,?,1,·,-82*,107*,110*,16,13
Cc1ccc(S(=O)(=O)N(C)C[C@@H]2OCCCC[C@H](C)Oc3ccc(NS(=O)(=O)c4cccs4)cc3C(=O)N([C@H](C)CO)C[C@H]2C)cc1,118*,1,-3,-55,105*,39,8,-2
COc1ccc2c3c([nH]c2c1)[C@H](CO)N(Cc1ccccc1F)CC31CN(C(=O)C2CCOCC2)C1,·,0,·,-56,·,·,·,·

# Source: PubChem
